For assay [1], the target named is T1, Serine/threonine-protein kinase TAO2 (Rattus norvegicus, UniProt Q9JLS3).
T1 sequence (Q9JLS3 whole entry): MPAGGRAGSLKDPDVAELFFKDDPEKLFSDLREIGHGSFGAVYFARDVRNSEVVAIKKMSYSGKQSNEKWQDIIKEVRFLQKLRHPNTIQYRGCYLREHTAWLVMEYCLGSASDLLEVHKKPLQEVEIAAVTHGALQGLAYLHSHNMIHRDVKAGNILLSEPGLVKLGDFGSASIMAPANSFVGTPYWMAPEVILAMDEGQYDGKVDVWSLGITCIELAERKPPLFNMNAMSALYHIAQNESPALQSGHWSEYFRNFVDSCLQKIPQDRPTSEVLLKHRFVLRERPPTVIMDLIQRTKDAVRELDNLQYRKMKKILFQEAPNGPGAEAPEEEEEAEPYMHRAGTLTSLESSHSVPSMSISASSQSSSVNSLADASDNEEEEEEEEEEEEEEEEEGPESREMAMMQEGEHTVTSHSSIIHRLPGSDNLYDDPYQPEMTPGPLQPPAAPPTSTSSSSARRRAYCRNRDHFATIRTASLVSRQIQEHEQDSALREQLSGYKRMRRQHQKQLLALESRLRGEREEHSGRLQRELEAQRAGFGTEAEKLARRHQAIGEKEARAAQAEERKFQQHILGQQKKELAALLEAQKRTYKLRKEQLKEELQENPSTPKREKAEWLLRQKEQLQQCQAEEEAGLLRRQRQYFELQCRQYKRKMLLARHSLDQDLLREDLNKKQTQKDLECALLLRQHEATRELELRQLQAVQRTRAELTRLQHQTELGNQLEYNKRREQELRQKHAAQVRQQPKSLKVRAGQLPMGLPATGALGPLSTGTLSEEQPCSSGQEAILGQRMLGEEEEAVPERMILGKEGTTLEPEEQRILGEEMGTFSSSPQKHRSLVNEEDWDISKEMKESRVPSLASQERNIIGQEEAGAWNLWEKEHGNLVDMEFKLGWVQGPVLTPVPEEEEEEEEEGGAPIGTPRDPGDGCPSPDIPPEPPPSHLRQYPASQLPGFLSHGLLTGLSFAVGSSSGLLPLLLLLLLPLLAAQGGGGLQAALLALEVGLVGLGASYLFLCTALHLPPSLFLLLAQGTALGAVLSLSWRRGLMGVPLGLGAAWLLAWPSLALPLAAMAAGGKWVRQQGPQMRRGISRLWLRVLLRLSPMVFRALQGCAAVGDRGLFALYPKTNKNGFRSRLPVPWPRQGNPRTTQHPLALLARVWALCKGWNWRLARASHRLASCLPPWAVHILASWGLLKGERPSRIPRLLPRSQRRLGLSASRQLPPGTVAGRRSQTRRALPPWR
Put plainly: Inhibition of rat TAOK2 (1 to 320 residues) expressed in Baculovirus/insect cell expression system assessed as remaining activity using MBP as substrate and [32P]ATP measured after 10 mins by Kinase-Glo assay. On the technique in general: Kinase-Glo reads ATP consumption through a luciferase reaction.

Assay [2] addresses T2, Serine/threonine-protein kinase TAO2 (Homo sapiens) (UniProt Q9UL54).
T2 sequence (whole entry): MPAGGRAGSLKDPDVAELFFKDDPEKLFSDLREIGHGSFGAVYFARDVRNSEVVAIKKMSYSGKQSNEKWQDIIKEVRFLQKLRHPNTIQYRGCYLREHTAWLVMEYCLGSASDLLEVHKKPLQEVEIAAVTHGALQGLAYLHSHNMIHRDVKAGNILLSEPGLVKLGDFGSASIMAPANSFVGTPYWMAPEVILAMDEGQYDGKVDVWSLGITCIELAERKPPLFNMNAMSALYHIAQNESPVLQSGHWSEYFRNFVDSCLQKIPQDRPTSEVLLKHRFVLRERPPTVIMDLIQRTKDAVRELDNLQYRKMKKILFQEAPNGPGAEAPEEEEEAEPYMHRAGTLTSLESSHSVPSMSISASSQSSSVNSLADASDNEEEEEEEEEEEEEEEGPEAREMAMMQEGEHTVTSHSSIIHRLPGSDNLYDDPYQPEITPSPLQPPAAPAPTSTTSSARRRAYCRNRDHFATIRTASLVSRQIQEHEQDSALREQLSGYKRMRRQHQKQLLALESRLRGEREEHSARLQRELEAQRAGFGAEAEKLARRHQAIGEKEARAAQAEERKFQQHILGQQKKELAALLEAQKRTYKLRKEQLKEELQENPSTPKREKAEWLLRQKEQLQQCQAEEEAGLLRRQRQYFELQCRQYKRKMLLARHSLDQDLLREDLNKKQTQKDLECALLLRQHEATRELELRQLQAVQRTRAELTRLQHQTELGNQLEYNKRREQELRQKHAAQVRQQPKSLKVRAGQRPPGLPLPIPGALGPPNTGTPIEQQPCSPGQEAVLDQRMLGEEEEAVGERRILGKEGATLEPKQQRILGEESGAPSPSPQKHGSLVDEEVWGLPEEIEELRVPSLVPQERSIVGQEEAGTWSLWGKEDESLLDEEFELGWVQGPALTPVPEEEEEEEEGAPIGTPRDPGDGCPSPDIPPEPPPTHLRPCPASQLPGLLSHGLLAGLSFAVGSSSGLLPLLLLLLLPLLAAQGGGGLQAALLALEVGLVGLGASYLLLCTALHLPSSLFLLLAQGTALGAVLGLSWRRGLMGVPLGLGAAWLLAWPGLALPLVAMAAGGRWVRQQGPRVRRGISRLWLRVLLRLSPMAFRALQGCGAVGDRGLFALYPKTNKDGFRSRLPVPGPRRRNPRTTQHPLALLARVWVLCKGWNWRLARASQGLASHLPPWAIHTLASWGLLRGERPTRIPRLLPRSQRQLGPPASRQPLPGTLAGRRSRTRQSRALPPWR
Put plainly: Inhibition of TAOK2 in human U2OS cells assessed as inhibition of cellular autophagy measured as P62 accumulation at 50 uM after 24 hrs by western blot analysis. Type of assay: cell-based. In outline: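 GFP–LC3-expressing U2OS cells were treated for 24 h with compound at 50 µM or with DMSO alone. p62 (SQSTM1) abundance was then assessed by Western blotting as a readout of autophagic degradation.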
Background: In western blotting, separated proteins are transferred to a membrane and probed.

In assay [3] the target is T3, Serine/threonine-protein kinase TAO2 (Rattus norvegicus) (UniProt Q9JLS3).
T3 sequence (whole entry): T1 sequence (Q9JLS3 whole entry)
The assay is described as follows: Binding affinity to rat TAOK2 (1 to 320 residues) expressed in Baculovirus/insect cell expression system assessed as change in melting temperature at 1 uM by SYPRO orange dye-based DSF analysis. An outline of the steps: (§1)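 Differential scanning fluorimetry: each compound's melting-temperature shift (ΔTm, °C) was measured on the kinase protein. Compounds giving a TAOK2 ΔTm above 0.5 °C were also run against p38 and ASK1. Selectivity (ΔΔTm) was taken as the TAOK2 ΔTm minus the p38 or ASK1 ΔTm.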
On the technique in general: In DSF a fluorescence change marks the thermal transition of the protein.

Assay [4] addresses MAP kinase p38 (Homo sapiens) (UniProt O15264+Q15759+Q16539+P53778). Put plainly: Binding affinity to p38 (unknown origin) assessed as change in melting temperature at 1 uM by SYPRO orange dye-based DSF analysis. The format is protein assay. An outline of the steps:
as §1

Assay [5] addresses Mitogen-activated protein kinase 8 (Homo sapiens) (UniProt P45983). Put plainly: Inhibition of human JNK1. The conditions noted are these: concentration not given here.
Assay [6] concerns the target T2, Serine/threonine-protein kinase TAO2 (Homo sapiens). Put plainly: Inhibition of human TAO2. The settings on record: concentration not given here.

pIC50: −log10 of the molar value. Calls of active or inactive are those of the source. The rule behind the calls is not given here.

Sequence of Mitogen-activated protein kinase 8 (Homo sapiens) (P45983 whole entry): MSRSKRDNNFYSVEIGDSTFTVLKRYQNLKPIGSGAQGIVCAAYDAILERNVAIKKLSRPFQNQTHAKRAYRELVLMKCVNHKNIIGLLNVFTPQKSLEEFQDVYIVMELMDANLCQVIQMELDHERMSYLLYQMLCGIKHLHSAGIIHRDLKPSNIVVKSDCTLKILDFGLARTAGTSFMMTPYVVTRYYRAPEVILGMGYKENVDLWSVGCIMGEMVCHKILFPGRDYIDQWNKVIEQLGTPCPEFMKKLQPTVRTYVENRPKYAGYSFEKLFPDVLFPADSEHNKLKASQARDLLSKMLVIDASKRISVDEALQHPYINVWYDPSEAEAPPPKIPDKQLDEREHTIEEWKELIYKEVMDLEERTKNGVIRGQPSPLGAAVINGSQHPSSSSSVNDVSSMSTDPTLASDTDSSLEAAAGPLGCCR

Consider `O=C(NCC1COc2ccccc2O1)c1ccc(NC(=O)c2ccco2)cc1` (stereo not given), for which the pIC50 (usually the negative decadic logarithm of the IC50, by convention in mol/L) in assay [1] was 5.70. In assay [2], the inhibition (as a rule, how much of the control response was suppressed) was “Active”. The results for the ΔTm in assay [3] and in assay [4] were 1.6 °C and 2.2 °C, respectively.

Take `CCC(=O)Nc1nc(C)c(-c2csc(Nc3cc(OC)ccc3OC)n2)s1`: the inhibition in assay [5] and in assay [6] was greater than 50% each time. Besides, in assay [2], the inhibition result was “inactive”. In addition, the thermal shift (ΔTm) – broadly, the change in melting temperature against a reference sample – in assay [3] was found to be 3 °C; in assay [4] it was 2.8 °C.

As for `CS(=O)(=O)c1ccc2nc(NC(=O)CCCOc3ccc(Cl)cc3)sc2c1`, the inhibition result in assay [2] is “Active”. Besides, the ΔTm in assay [3] worked out at 1.3 °C; in assay [4], 2 °C. Moreover, the inhibition in assay [6] was greater than 50%.

On to `CCOCCCn1c(=S)[nH]c2cc(C(=O)NCC3COc4ccccc4O3)ccc2c1=O` (stereo not given), for which the pIC50 in assay [1] is 5.85 to 5.89. The inhibition result in assay [2] was “Active”. Also, the ΔTm in assay [3] and in assay [4] was 2 °C throughout. Besides, the inhibition in assay [6] was greater than 50%.

For `Cc1ccc(NCCCC(=O)N/N=C/c2cc(Br)cc(Br)c2O)cc1`, the pIC50 in assay [1] was 5.22. The ΔTm in assay [3] was 1.6 °C; in assay [4], 1.3 °C.

For `c1cc2[nH]c3c(c2c2nonc12)CCCC3`, the negative logarithm of the IC50 (pIC50) in assay [1] is 5.52. Further, the ΔTm in assay [3] is 1.2 °C; in assay [4], 2 °C.

For the molecule `O=C(O)c1cc(-c2ccc(-c3ccccc3[N+](=O)[O-])o2)nc2ccc3ccccc3c12`, the pIC50 in assay [1] was 5.52. Besides, the ΔTm is 2.2 °C in assay [3] and 1.5 °C in assay [4].

In the case of `Cc1ccc(C(=O)CSc2nnc(-c3ccncc3)[nH]2)c(C)c1`, the pIC50 in assay [1] was 5.30. In addition, the thermal shift (ΔTm) in assay [3] came out at 0.7 °C; in assay [4] it was 0 °C.

For the origin of these results see ChEMBL document CHEMBL4477233, “Discovery of novel TAOK2 inhibitor scaffolds from high-throughput screening” (Bioorg Med Chem Lett, 2016).
